Source: PubChem
ABCB6 inh MLPCN = human ABCB6 transporter inhibition; Q9NP58; K562-ABCB6 porphyrin accumulation, flow cytometry, 1 h; hits give low values; fluorescence ratio to DMSO, % at 10 µM; 360,000 tested, 0.19% active; AID 602162;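 active = fluorescence ratio to DMSO below 75%, the collection mean minus 3 SD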;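 note: signal is porphyrin accumulated inside mitochondria; lower ratio means ABCB6 inhibition with less porphyrin fluorescence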
TNAP inh noacc = blocks human TNAP activity with no phosphate acceptor present; P05186; 200,000 tested, 0.26% active; inhibition, % at 20 µM; purified TNAP, CDP-star luminescence, 30 min;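 active = tissue-nonspecific alkaline phosphatase inhibition above about 50% at 20 µM in the single-dose screen, limit read from the data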
Target sequence (P05186 whole entry, looked up): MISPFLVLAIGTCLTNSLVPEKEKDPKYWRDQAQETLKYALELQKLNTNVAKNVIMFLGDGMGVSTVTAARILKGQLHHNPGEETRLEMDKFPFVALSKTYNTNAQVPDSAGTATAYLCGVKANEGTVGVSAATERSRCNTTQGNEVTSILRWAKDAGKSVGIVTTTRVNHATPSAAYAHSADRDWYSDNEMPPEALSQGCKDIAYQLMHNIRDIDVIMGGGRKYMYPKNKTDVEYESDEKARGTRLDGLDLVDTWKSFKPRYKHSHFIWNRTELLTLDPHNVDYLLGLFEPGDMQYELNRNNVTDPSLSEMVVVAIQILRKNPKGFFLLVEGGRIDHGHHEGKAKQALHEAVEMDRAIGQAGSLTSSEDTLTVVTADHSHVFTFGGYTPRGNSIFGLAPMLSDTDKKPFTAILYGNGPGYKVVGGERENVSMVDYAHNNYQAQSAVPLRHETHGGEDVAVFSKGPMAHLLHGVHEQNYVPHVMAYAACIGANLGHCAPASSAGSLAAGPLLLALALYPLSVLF
TNAP act hiacc = increases human TNAP activity under high phosphate acceptor concentration; P05186; purified TNAP, CDP-star luminescence, 1 M DEA, 30 min; hits give high values; 0 = EDTA background, 1 = DMSO-only activity; activation factor at 20 µM; 200,000 tested, under 10 active;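 active = activation factor at least 2 at 20 µM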
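Measured by: Luminescent substrate turnover signal | Test system: Human TNAP | Input: TNAP 1/800 final | Dosing: 20 µM single point | Schedule: 30 min, room temperature | Controls: EDTA wells as negative control, DMSO wells as positive control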
TNAP inh hiacc = inhibitors of human TNAP at high phosphate acceptor concentration | P05186 | 200,000 tested, 0.03% active | purified TNAP, CDP-star luminescence, 1 M DEA | inhibition, % at 20 µM | AID 1135;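 active = over 50% inhibition of tissue-nonspecific alkaline phosphatase at 20 µM in the single-dose screen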
CHT block = inhibitors of human choline transporter CHT; Q9GZV3; CHT-expressing cells, membrane potential dye, choline response; hits give low values; B-score at 10 µM; 310,000 tested, 0.86% active;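 active = B-score over 3 SD under the library average, and starting fluorescence ratio not unusually high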;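 note: choline stimulus applied at its EC90 after an EC20 pre-addition; B-score computed on integrated fluorescence ratio after choline addition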
CHT PAM = allosteric activators of human choline transporter CHT; Q9GZV3; CHT-expressing cells, membrane potential dye, choline EC20; hits give high values; LV-AA mutant CHT in HEK293 cells; B-score at 10 µM; 310,000 tested, 0.49% active;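 active = initial fluorescence not abnormally high and integrated response B-score, plate-corrected, over 3 SD above library mean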
CHT activ conf = human CHT activation, confirmatory screen | shares compounds with CHT PAM | CHT-expressing cells, membrane potential dye fluorescence (FDSS); % of choline EC20–EC90 response window; HEK293 expressing CHT LV-AA mutant; choline added at its EC20 | activation, % at 10 µM | 2,500 tested, 91% active | AID 504833;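 active = primary screen active, with duplicate mean activation above negative control mean plus 3 SD, cut at about 11% in these data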
HEK293 MP dye = counter-screen for CHT activators: effect in parental HEK293 cells | shares compounds with CHT PAM | 2,500 tested, 62% active | ratio readout change at 10 µM, hits read low | AID 623908 | membrane potential dye fluorescence (FDSS); measured after EC20 choline addition;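 active = duplicate-averaged ratio beyond 3 SD from buffer wells, up or down, though filed actives are nearly all decreases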
ABCB6 blocker 1 = blocks the human ABCB6 transporter; shares compounds with ABCB6 inh MLPCN; K562-ABCB6 porphyrin accumulation, flow cytometry, 1 h; hits give low values; ratio response (% of DMSO), % at 10 µM; 700 tested, under 10 active; AID 602430;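 active = repeat-averaged ratio response below 75% of DMSO, the collection mean minus 3 SD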;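 note: median porphyrin fluorescence at 575 nm with 488 nm excitation from mitochondria; lower ratio means less porphyrin signal so ABCB6 inhibition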
Numbers stand for hits; i = inactive; nt = not tested or not shown. Hits are enriched below; roughly 1.4% of the tested compounds scored in any of these assays.

SMILES	ABCB6 inh MLPCN	TNAP inh noacc	TNAP act hiacc	TNAP inh hiacc	CHT block	CHT PAM	CHT activ conf	HEK293 MP dye	others
CC[n+]1c(SC)ccc2cc(OC)ccc21	i	i	i	i	i	i	64	-59
COc1ccc(C(c2nnnn2-c2ccc3c(c2)OCCO3)N2CCC3(CC2)C(=O)NCN3c2ccccc2)cc1 (configuration not stated)	i	nt	nt	nt	nt	nt	nt	nt
Nc1c([N+](=O)[O-])cc(F)c(N2CCNCC2)c1Br	i	i	i	i	i	i	43	-55
Cc1nonc1OCCNCCNc1ccc([N+](=O)[O-])c2cccnc12	i	i	i	i	i	i	30	-63
COc1cc(/C=C2\C(=O)NC(=O)N(c3ccccc3)C2=O)c([N+](=O)[O-])cc1OC	i	i	i	i	nt	nt	nt	nt
O=C1NCN(c2ccccc2)C12CCN(C(c1cccc3ccccc13)c1nnnn1C1CCCCC1)CC2 (configuration not stated)	i	nt	nt	nt	nt	nt	nt	nt
Clc1cccc(N2CCNCC2)n1	i	i	i	i	i	i	nt	nt
COc1cc2c(cc1OC)-c1c(OC)c(OC)cc3c1[C@H](C2)N(C)CC3	i	i	i	i	i	7.6	44	-73
COc1cc2c(cc1OC)C13CCN4C=C5CCOC6CC(=O)N2C1C6C5CC43 (configuration not stated)	i	nt	nt	nt	nt	nt	nt	nt
CCOC(=O)c1ccc2c(c1)n(Cc1ccccc1)c(C)[n+]2CC	i	i	i	i	i	8.1	47	-51
CCOc1cc2c(cc1OCC)-n1cccc1C(c1ccccc1OC)NC2 (configuration not stated)	73	nt	nt	nt	i	i	nt	nt	ABCB6 blocker 1=i
Cn1c(=O)n(C)c2cc([N+](=O)[O-])c(N3CCNCC3)cc21	i	i	i	i	i	9.7	i	i
CCOC(=O)c1c(N)n(CCCOC(=O)c2ccco2)c2nc3ccccc3nc12	i	i	i	i	i	i	nt	nt
CNC(=S)N(C)CCc1cc2c(c(OC)c1C=C1C(=O)NC(=O)NC1=O)OCO2	i	nt	nt	nt	i	7.3	51	-56
O=C1CC2OCC=C3CN4CCC56c7cc([N+](=O)[O-])ccc7N1C5C2C3CC46 (configuration not stated)	i	i	i	i	i	i	51	-50
CN1CCN(c2c(F)cc([N+](=O)[O-])c(N)c2Br)CC1	i	i	i	i	i	6.6	46	-49
COc1cc(/C=C/c2nc3ccccc3c(=O)n2-c2ccc(O)cc2)ccc1O	i	nt	nt	nt	i	i	18	i
Cc1nc2cc(OC(=O)N(C)Cc3cccc(-c4ccncc4)c3)ccc2s1	i	nt	nt	nt	nt	nt	nt	nt
CCCC1(CC(C)CC)C(=O)NC(=O)NC1=O (configuration not stated)	i	nt	nt	nt	nt	nt	nt	nt
COc1ccc(C2NCc3ccc4c(c3-n3cccc32)OCO4)cc1O (configuration not stated)	nt	i	i	i	i	11	16	i
Cc1cc(N2CCNCC2)nc2ccccc12	i	nt	nt	nt	i	7.5	60	-65
COC(=O)c1c2[n+](cc3cc(OC)c(OC)cc13)CCc1cc(OC)c(OC)cc1-2	i	nt	nt	nt	i	i	44	-49
CCNCCNc1ccc([N+](=O)[O-])c2cccnc12	i	nt	nt	nt	i	6.3	27	-66
C[C@H]1CCC/C=C/C2C[C@H](O)CC2[C@H](O)/C=C/C(=O)O1 (some centres not stated)	i	i	i	i	i	i	nt	nt
Cc1ccc2c(c1)C1CN(C)CCC1N2C(=O)c1cn(-c2ccccc2)nc1-c1ccccc1 (configuration not stated)	i	i	i	i	i	i	nt	nt
CC1CC2CC(=O)CCC2(C)C2CCC3(C)C(O)CCC3C12 (configuration not stated)	i	nt	nt	nt	nt	nt	nt	nt
COc1ccc2c(c1O)-c1c(OC)c(OC)cc3c1[C@H](C2)N(C)CC3	i	nt	nt	nt	i	8.4	56	-66
CN(C)c1cccc2c(C#N)ccc(N(C)C)c12	i	i	i	i	i	7.8	66	-69
Cc1cc(/C=C2\C(=O)NC(=O)N(Cc3ccco3)C2=O)c(C)n1-c1ccc(O)cc1	i	i	i	i	i	i	nt	nt
